Data taken from ChEMBL document CHEMBL5244266, “Nitrogen-containing naringenin derivatives for reversing multidrug resistance in cancer” (Bioorg Med Chem, 2020).

Key:
L5178Y [1] = experiment: Cytotoxicity against parental mouse L5178Y cells assessed as inhibition of cell growth incubated for 24 hrs by MTT assay; type: functional, cell-based
How it was run: (§1)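 L5178Y parental and human ABCB1 retrovirus-transfected lines were grown in McCoy's 5A with 10% heat-inactivated horse serum, and the MDR line was kept under colchicine 60 ng/mL. Cells were seeded at 1×10^4/well and given 2-fold dilutions from 100 μM maximum, in duplicate, for 24 h. MTT was added for 4 h, then SDS/HCl overnight at 37 °C, with OD read at 550 nm (ref 630 nm). Growth inhibition was computed against cell and medium controls, and IC50 came from curve fitting (mean ± SD).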

L5178Y [2] = experiment: (§2) Modulation of P-glycoprotein mediated Rhodamine-123 efflux in multi-drug resistant mouse L5178Y cells tranfected with ABCB1 gene assessed as fluorescence activity ratio at 2 uM preincubated for 10 mins followed by rhodamine-123 addition and measured after 20 mins by flow cytometric analysis (reference value: 1.01); type: cell-based; settings: filed as modulator, time 30.0 min
How it was run: (§3)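 Cells were held in serum-free McCoy's 5A with compound at 2.0 or 20 μM, verapamil 20 μM as positive control and DMSO 2% as solvent control, for 10 min at room temperature. R123 was then added (5.2 μM final) for 20 min at 37 °C, followed by two washes into PBS and flow cytometry (FL-1 mean fluorescence). FAR = (MDR treated/untreated FL-1) divided by (PAR treated/untreated FL-1).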

L5178Y [3] = experiment: Cytotoxicity against multi-drug resistant mouse L5178Y cells transfected with ABCB1 gene assessed as inhibition of cell growth incubated for 24 hrs by MTT assay; type: functional, cell-based; how it was run: as §1
L5178Y [4] = experiment: as §2, with “ratio by measuring fold change” for “ratio”, “at 20” for “at 2”, “analysis relative to verapamil” for “analysis (reference value: 1.01)”; type: cell-based; settings: filed as modulator, time 30.0 min; how it was run: as §3
L5178Y [5] = experiment: Synergistic cytotoxicity against multi-drug resistant mouse L5178Y cells transfected with ABCB1 gene assessed as combination index measured after 48 hrs in the presence of doxorubicin by MTT assay; type: functional
How it was run: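 This was a fixed-ratio checkerboard in L5178Y-MDR cells, with doxorubicin diluted from 14.7 to 0.1 μM against serial dilutions of the modulator. Cells were seeded at 2×10^5/mL, incubated 48 h, and read by MTT. Each curve was fitted linearly to the Chou–Talalay median-effect equation, keeping only fits with r > 0.90. CI at 50% inhibition is given as the mean ± SD of three CI values from different drug ratios.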

L5178Y [6] = experiment: as §2, with “ratio by measuring fold change” for “ratio”, “relative to verapamil” for “(reference value: 1.01)”; type: cell-based; settings: filed as modulator, time 30.0 min; how it was run: as §3

| Compound | IC50 (L5178Y [1]) | Ratio (L5178Y [2]) | IC50 (L5178Y [3]) | fold change (FC) (L5178Y [4]) | CI (L5178Y [5]) | fold change (FC) (L5178Y [6]) |
| --- | --- | --- | --- | --- | --- | --- |
| COC(=O)C1CCN(CC(O)COc2ccc([C@@H]3CC(=O)c4c(O)cc(OC)cc4O3)cc2)CC1 (stereo partly drawn) | ≥ 11.3 µM | 8.01 | ≥ 11.3 µM | – | – | – |
| COc1ccc([C@@H]2C/C(=N\NC(=O)c3ccco3)c3c(O)cc(OC)cc3O2)cc1 | 2.7 µM | 2.24 | 3.4 µM | – | – | – |
| COc1cc(O)c2c(c1)O[C@H](c1ccc(O)cc1)C/C2=N\Nc1ccccc1 | ≥ 11.3 µM | 1.16 | ≥ 11.3 µM | – | – | – |
| N/N=C1\C[C@@H](c2ccc(O)cc2)Oc2cc(O)cc(O)c21 | ≥ 11.3 µM | 0.72 | ≥ 11.3 µM | – | – | – |
| COc1cc(O)c2c(c1)O[C@H](c1ccc(O)cc1)C/C2=N\NC(=O)c1ccco1 | ≥ 11.3 µM | 1.28 | ≥ 11.3 µM | – | – | – |
| COc1ccc([C@@H]2C/C(=N\NC(=O)Cc3c[nH]c4ccccc34)c3c(O)cc(OC)cc3O2)cc1 | 8.6 µM | 2.47 | 7.5 µM | – | – | – |
| CN(C)C(=S)N/N=C1\C[C@@H](c2ccc(O)cc2)Oc2cc(O)cc(O)c21 | ≥ 11.3 µM | 2.17 | ≥ 11.3 µM | – | – | – |
| COc1cc(O)c2c(c1)O[C@H](c1ccc(OCC(O)CNC3CCN(Cc4ccccc4)CC3)cc1)CC2=O (stereo partly drawn) | ≥ 11.3 µM | 18.7 | ≥ 11.3 µM | 6 | 0.108 | 2 |
| COc1cc(O)c2c(c1)O[C@H](c1ccc(O)cc1)C/C2=N\NC(=O)c1cccs1 | 9.4 µM | 1.39 | 12 µM | – | – | – |
| COc1cccc(/C=N/N=C2\C[C@@H](c3ccc(O)cc3)Oc3cc(OC)cc(O)c32)c1 | ≥ 11.3 µM | 0.78 | ≥ 11.3 µM | – | – | – |
| COc1ccc([C@@H]2C/C(=N\N)c3c(O)cc(OC)cc3O2)cc1 | ≥ 11.3 µM | 0.85 | ≥ 11.3 µM | – | – | – |
| COc1cc(O)c2c(c1)O[C@H](c1ccc(O)cc1)C/C2=N\NC(=O)c1ccc(C(F)(F)F)cc1 | ≥ 11.3 µM | 0.83 | ≥ 11.3 µM | – | – | – |
| COc1cc(O)c2c(c1)O[C@H](c1ccc(O)cc1)C/C2=N\NC(=O)OCc1ccccc1 | ≥ 11.3 µM | 4.14 | ≥ 11.3 µM | 7 | 0.638 | – |
| COc1ccc([C@@H]2C/C(=N\Nc3ccccc3)c3c(O)cc(OC)cc3O2)cc1 | ≥ 11.3 µM | 1.8 | ≥ 11.3 µM | – | – | – |
| COc1cc(O)c2c(c1)O[C@H](c1ccc(O)cc1)C/C2=N\N | ≥ 11.3 µM | 1.26 | ≥ 11.3 µM | – | – | – |
| O=C(Cc1c[nH]c2ccccc12)N/N=C1\C[C@@H](c2ccc(O)cc2)Oc2cc(O)cc(O)c21 | ≥ 11.3 µM | 1 | ≥ 11.3 µM | – | – | – |
| COc1cc(O)c2c(c1)O[C@H](c1ccc(O)cc1)C/C2=N\Nc1ccc(Br)cn1 | 4.3 µM | 2.1 | 12.7 µM | – | – | – |
| COc1ccc([C@@H]2C/C(=N\Nc3ccc(Br)cn3)c3c(O)cc(OC)cc3O2)cc1 | 8 µM | 10.7 | 10.7 µM | – | – | – |
| O=C(N/N=C1\C[C@@H](c2ccc(O)cc2)Oc2cc(O)cc(O)c21)OCc1ccccc1 | ≥ 11.3 µM | 0.76 | ≥ 11.3 µM | – | – | – |
| COc1cc(O)c2c(c1)O[C@H](c1ccc(O)cc1)CC2=O [SAKURANETIN] | ≥ 11.3 µM | 1.06 | ≥ 11.3 µM | – | – | – |

| Compound | IC50 (L5178Y [1]) | Ratio (L5178Y [2]) | IC50 (L5178Y [3]) | fold change (FC) (L5178Y [4]) | CI (L5178Y [5]) | fold change (FC) (L5178Y [6]) |
| --- | --- | --- | --- | --- | --- | --- |
| O=C1C[C@@H](c2ccc(O)cc2)Oc2cc(O)cc(O)c21 [NARINGENIN] | ≥ 11.3 µM | 0.72 | ≥ 11.3 µM | – | – | – |
| COc1ccc([C@@H]2CC(=O)c3c(O)cc(OC)cc3O2)cc1 | ≥ 11.3 µM | 1.03 | ≥ 11.3 µM | – | – | – |
| COc1cc(O)c2c(c1)O[C@H](c1ccc(OCC(O)CSc3ccccc3)cc1)CC2=O (stereo partly drawn) | ≥ 11.3 µM | 0.92 | ≥ 11.3 µM | – | – | – |
| Oc1ccc([C@@H]2C/C(=N\Nc3ccc(Br)cn3)c3c(O)cc(O)cc3O2)cc1 | ≥ 11.3 µM | 1.08 | ≥ 11.3 µM | – | – | – |
| CCN(CC)CC(O)COc1ccc([C@@H]2CC(=O)c3c(O)cc(OC)cc3O2)cc1 (stereo partly drawn) | ≥ 11.3 µM | 4.06 | ≥ 11.3 µM | – | – | – |
| Oc1ccc([C@@H]2C/C(=N\Nc3ccccc3)c3c(O)cc(O)cc3O2)cc1 | ≥ 11.3 µM | 1.16 | ≥ 11.3 µM | – | – | – |
| Oc1ccc([C@@H]2C/C(=N\N=C\c3c[nH]c4ccccc34)c3c(O)cc(O)cc3O2)cc1 | ≥ 11.3 µM | 0.95 | ≥ 11.3 µM | – | – | – |
| COc1cc(O)c2c(c1)O[C@H](c1ccc(O)cc1)C/C2=N\NC(=O)Cc1c[nH]c2ccccc12 | ≥ 11.3 µM | 1.12 | ≥ 11.3 µM | – | – | – |
| COc1cc(O)c2c(c1)O[C@H](c1ccc(OCC(O)CN3CCCCC3)cc1)CC2=O (stereo partly drawn) | 9.3 µM | 3.08 | 17.4 µM | – | – | – |
| COc1cc(O)c2c(c1)O[C@H](c1ccc(OCC(O)Cc3c[nH]c4ccccc34)cc1)CC2=O (stereo partly drawn) | ≥ 11.3 µM | 0.86 | ≥ 11.3 µM | – | – | – |
| O=C(N/N=C1\C[C@@H](c2ccc(O)cc2)Oc2cc(O)cc(O)c21)c1ccco1 (stereo in doubt) | ≥ 11.3 µM | 0.86 | ≥ 11.3 µM | – | – | – |
| COc1cc(O)c2c(c1)O[C@H](c1ccc(O)cc1)C/C2=N\NC(=O)c1ccc(N)cc1 | ≥ 11.3 µM | 0.96 | ≥ 11.3 µM | – | – | – |
| COc1cc(O)c2c(c1)O[C@H](c1ccc(OCC3CO3)cc1)CC2=O (stereo partly drawn) | ≥ 11.3 µM | 1.17 | ≥ 11.3 µM | – | – | – |
| COc1ccc([C@@H]2C/C(=N\NC(=O)OCc3ccccc3)c3c(O)cc(OC)cc3O2)cc1 | > 100 µM | 0.94 | 7.2 µM | – | 0.445 | – |
| O=C(N/N=C1\C[C@@H](c2ccc(O)cc2)Oc2cc(O)cc(O)c21)c1cccs1 (stereo in doubt) | ≥ 11.3 µM | 0.92 | ≥ 11.3 µM | – | – | – |
| Cn1cccc1/C=N/N=C1\C[C@@H](c2ccc(O)cc2)Oc2cc(O)cc(O)c21 | ≥ 11.3 µM | 0.64 | ≥ 11.3 µM | – | – | – |
| Oc1ccc([C@@H]2C/C(=N\Nc3cnccn3)c3c(O)cc(O)cc3O2)cc1 | ≥ 11.3 µM | 1.65 | ≥ 11.3 µM | – | – | – |
| COc1cc(O)c2c(c1)O[C@H](c1ccc(OCC(O)CCl)cc1)CC2=O (stereo partly drawn) | ≥ 11.3 µM | 1.33 | ≥ 11.3 µM | – | – | – |
| COc1ccc([C@@H]2C/C(=N\NC(=O)c3ccc(N)cc3)c3c(O)cc(OC)cc3O2)cc1 | 3.9 µM | 1.32 | 1.3 µM | – | – | – |
